{"source": "ChEMBL document CHEMBL4602642", "about": "“Pyrola incarnata demonstrates neuroprotective effects against β-amyloid-induced memory impairment in mice” (Bioorg Med Chem Lett, 2020)", "key": {"Mus musculus [1]": {"test_system": "Mus musculus", "assay": "Neuroprotective activity in orally dosed amyloid beta (25 to 35) peptide-induced memory impairment C57BL/6 mouse model assessed as reduction in amyloid beta (25 to 35) peptide deposition administered via gavage by DAPI staining based immunohistochemical analysis", "assay_type": "functional, organism-based", "procedure,_shortened": "(§1)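 Hippocampal sections from Aβ25–35-injected mice after long-term dosing were immunostained for Aβ25–35 (red) and Iba-1 (green) with DAPI counterstain. Integral optical density was quantified and given as mean ± SEM.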"}, "Mus musculus [2]": {"test_system": "Mus musculus", "assay": "Cognitive enhancing effect in orally dosed C57BL/6 mouse model of amyloid beta (25 to 35) peptide-induced memory impairment assessed as reduction in escape latency time to find removed platform position measured on 4th day by Barnes maze test", "assay_type": "functional, organism-based", "procedure,_shortened": "(§2)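 Mice given Aβ25–35 by intracerebroventricular injection were run in a Barnes maze. Latency to enter the escape box was recorded over the training sessions, and latency and mistake counts were scored in the probe trial. Results are mean ± SEM.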"}, "Mus musculus [3]": {"test_system": "Mus musculus", "assay": "Cognitive enhancing effect in orally dosed C57BL/6 mouse model of amyloid beta (25 to 35) peptide-induced memory impairment assessed as increase in crossing numbers of target quadrants administered via gavage and measured on 6th day by Morris water maze test", "assay_type": "functional, organism-based", "procedure,_shortened": "(§3)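 Mice given intracerebroventricular Aβ25–35 received 14, 28 or 56 mg/kg, or an equal volume of vehicle. Morris water maze: swim speed taken on day 1, escape latency recorded in training sessions, probe trial on day 6 with the platform removed (time to target and platform crossings scored). n = 9 per group, mean ± SEM.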"}, "Mus musculus [4]": {"test_system": "Mus musculus", "assay": "Neuroprotective activity in orally dosed amyloid beta (25 to 35) peptide-induced memory impairment C57BL/6 mouse model assessed as increase in Iba1 expression administered via gavage by DAPI staining based immunohistochemical analysis", "assay_type": "functional, organism-based", "procedure,_shortened": "as §1"}, "Mus musculus [5]": {"test_system": "Mus musculus", "assay": "Cognitive enhancing effect in C57BL/6 mouse model of amyloid beta (25 to 35) peptide-induced memory impairment assessed as reduction in escape latency time to find removed platform position at 14 to 56 mg/kg, po administered via gavage and measured on 6th day by Morris water maze test", "assay_type": "functional, organism-based", "procedure,_shortened": "as §3"}, "Mus musculus [6]": {"test_system": "Mus musculus", "assay": "Cognitive enhancing effect in C57BL/6 mouse model of amyloid beta (25 to 35) peptide-induced memory impairment assessed as reduction in time to reach the target quadrants at 14 to 56 mg/kg, po administered via gavage and measured on 6th day by Morris water maze test", "assay_type": "functional, organism-based", "procedure,_shortened": "as §3"}, "[7]": {"assay": "Effect on locomotory activity in C57BL/6 mouse model of amyloid beta (25 to 35) peptide-induced memory impairment assessed as change in mean speed of swimming at 14 to 56 mg/kg, po administered via gavage by Morris water maze test", "assay_type": "ADME, organism-based", "conditions": "in vivo", "procedure,_shortened": "as §3"}, "Mus musculus [8]": {"test_system": "Mus musculus", "assay": "Cognitive enhancing effect in C57BL/6 mouse model of amyloid beta (25 to 35) peptide-induced memory impairment assessed as reduction in escape latency time to find removed platform position at 14 mg/kg, po administered via gavage and measured on 5th day by Morris water maze test", "assay_type": "functional, organism-based", "procedure,_shortened": "as §3"}, "[9]": {"assay": "Effect on locomotory activity in C57BL/6 mouse model of amyloid beta (25 to 35) peptide-induced memory impairment assessed as change in mean speed at 14 to 56 mg/kg, po administered via gavage measured for 5 mins by open field test", "assay_type": "ADME, organism-based", "conditions": "in vivo", "procedure,_shortened": "(§4)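 Open-field test after intracerebroventricular Aβ25–35 and dosing at 14, 28 or 56 mg/kg or vehicle. Line crossings and mean speed were counted during a 5-minute session. Results are mean ± SEM.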"}, "Mus musculus [10]": {"test_system": "Mus musculus", "assay": "Cognitive enhancing effect in C57BL/6 mouse model of amyloid beta (25 to 35) peptide-induced memory impairment assessed as reduction in escape latency time to find removed platform position at 56 mg/kg, po administered via gavage and measured on 5th day by Morris water maze test", "assay_type": "functional, organism-based", "conditions": "in the assay text read “6th day” for “5th day”", "procedure,_shortened": "as §3"}, "[11]": {"assay": "Effect on locomotory activity in C57BL/6 mouse model of amyloid beta (25 to 35) peptide-induced memory impairment assessed as change in number of line crossing at 14 to 56 mg/kg, po administered via gavage measured for 5 mins by open field test", "assay_type": "ADME, organism-based", "conditions": "in vivo", "procedure,_shortened": "as §4"}, "Mus musculus [12]": {"test_system": "Mus musculus", "assay": "Cognitive enhancing effect in C57BL/6 mouse model of amyloid beta (25 to 35) peptide-induced memory impairment assessed as reduction in escape latency time to find removed platform position at 56 mg/kg, po administered via gavage and measured on 4th day by Barnes maze test", "assay_type": "functional, organism-based", "procedure,_shortened": "(§5)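 Barnes maze in mice given intracerebroventricular Aβ25–35: latency to enter the escape box over the training days, plus latency and mistake counts in the probe trial, each compared with the vehicle-treated Aβ25–35 group. Results are mean ± SEM.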"}, "Mus musculus [13]": {"test_system": "Mus musculus", "assay": "Cognitive enhancing effect in C57BL/6 mouse model of amyloid beta (25 to 35) peptide-induced memory impairment assessed as reduction in mistake time to find removed platform position at 56 mg/kg, po administered via gavage and measured on 4th day by Barnes maze test", "assay_type": "functional, organism-based", "procedure,_shortened": "as §5"}, "Mus musculus [14]": {"test_system": "Mus musculus", "assay": "Neuroprotective activity in amyloid beta (25 to 35) peptide-induced memory impairment C57BL/6 mouse model assessed as increase in number of microglia expression at 14 to 56 mg/kg, po administered via gavage by DAPI staining based immunohistochemical analysis", "assay_type": "functional, organism-based", "procedure,_shortened": "as §1"}, "Mus musculus [15]": {"test_system": "Mus musculus", "assay": "Cognitive enhancing effect in orally dosed C57BL/6 mouse model of amyloid beta (25 to 35) peptide-induced memory impairment assessed as reduction in mistake time to find removed platform position measured on 4th day by Barnes maze test", "assay_type": "functional, organism-based", "procedure,_shortened": "as §2"}, "Mus musculus [16]": {"test_system": "Mus musculus", "assay": "Neuroprotective activity in amyloid beta (25 to 35) peptide-induced memory impairment C57BL/6 mouse model assessed as reduction in amyloid beta (25 to 35) peptide deposition at 14 to 56 mg/kg, po administered via gavage by DAPI staining based immunohistochemical analysis", "assay_type": "functional, organism-based", "procedure,_shortened": "as §1"}, "Mus musculus [17]": {"test_system": "Mus musculus", "assay": "Cognitive enhancing effect in C57BL/6 mouse model of amyloid beta (25 to 35) peptide-induced memory impairment assessed as reduction in escape latency time to find removed platform position at 28 mg/kg, po administered via gavage and measured on 5th day by Morris water maze test", "assay_type": "functional, organism-based", "procedure,_shortened": "as §3"}}, "note": "Active and inactive are the calls of the source. The calls are words filed in the database; no cut-off is given here."}
{"smiles": "C[C@H]1[C@H](C)CC[C@]2(C(=O)O)CC[C@]3(C)C(=CC[C@@H]4[C@@]5(C)CC[C@H](O)C(C)(C)[C@@H]5CC[C@]43C)[C@H]12", "note": "[URSOLIC ACID]", "values": [{"measurement": "Activity", "setting": "Mus musculus [1]", "value": "Dose-dependent effect"}, {"measurement": "Activity", "setting": "Mus musculus [2]", "value": "Dose-dependent effect"}, {"measurement": "Activity", "setting": "Mus musculus [3]", "value": "Dose-dependent effect"}, {"measurement": "Activity", "setting": "Mus musculus [4]", "value": "Dose-dependent effect"}, {"measurement": "Activity", "setting": "Mus musculus [5]", "value": "Active"}, {"measurement": "Activity", "setting": "Mus musculus [6]", "value": "Active"}, {"measurement": "Activity", "setting": "[7]", "value": "Non-Toxic"}, {"measurement": "Activity", "setting": "Mus musculus [8]", "value": "Active"}, {"measurement": "Activity", "setting": "[9]", "value": "Non-Toxic"}, {"measurement": "Activity", "setting": "Mus musculus [10]", "value": "Active"}, {"measurement": "Activity", "setting": "[11]", "value": "Non-Toxic"}, {"measurement": "Activity", "setting": "Mus musculus [12]", "value": "Active"}, {"measurement": "Activity", "setting": "Mus musculus [13]", "value": "Active"}, {"measurement": "Activity", "setting": "Mus musculus [14]", "value": "Active"}, {"measurement": "Activity", "setting": "Mus musculus [15]", "value": "Dose-dependent effect"}, {"measurement": "Activity", "setting": "Mus musculus [16]", "value": "Active"}, {"measurement": "Activity", "setting": "Mus musculus [17]", "value": "Active"}]}
